Laboratory results from ChEMBL document CHEMBL1138278, “Aromatic amide derivatives of 5,6-dimethoxy-2,3-dihydro-1H-inden(-1-yl)acetic acid as anti-inflammatory agents free of ulcerogenic liability” (Bioorg Med Chem Lett, 2007).

Assays:
[1] = tested on: Rattus norvegicus; test: Antiinflammatory activity in Wistar rat assessed as inhibition of carrageenan-induced paw edema at 100 mg/kg, after 1 hr; assay type: functional
Outline: (§1)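 Male Wistar rats (170 ± 20 g) dosed orally: test agents at 100 mg/kg, reference at 10 mg/kg. One hour later, 0.1 ml of 1% carrageenan injected subplantar into the right hind paw.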

[2] = tested on: Rattus norvegicus; test: Antiinflammatory activity in Wistar rat assessed as inhibition of carrageenan-induced paw edema at 100 mg/kg, after 2 hrs; assay type: functional; outline: as §1
[3] = tested on: Rattus norvegicus; test: Antiinflammatory activity in Wistar rat assessed as inhibition of carrageenan-induced paw edema at 100 mg/kg, after 3 hrs; assay type: functional; outline: as §1
[4] = tested on: Rattus norvegicus; test: Antiinflammatory activity in Wistar rat assessed as inhibition of carrageenan-induced paw edema at 100 mg/kg, after 4 hrs; assay type: functional; outline: as §1
[5] = tested on: Rattus norvegicus; test: Antiinflammatory activity in Wistar rat assessed as inhibition of carrageenan-induced paw edema at 100 mg/kg, after 6 hrs; assay type: functional; outline: as §1
[6] = tested on: Rattus norvegicus; test: Antiinflammatory activity in Wistar rat assessed as inhibition of carrageenan-induced paw edema at 100 mg/kg, after 24 hrs; assay type: functional; outline: as §1
[7] = tested on: Mus musculus; test: Analgesic activity in Swiss Albino mouse assessed as number of acetic acid-induced writhing at 100 mg/kg, po after 1 hr relative to control; assay type: functional
Outline: (§2)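 Mice dosed orally; one hour later injected i.p. with 1% v/v acetic acid at 0.1 ml/10 g. Writhings counted over 15 min, starting five minutes after injection. Means ± SEM, n = 6; p < 0.05 versus control group.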

[8] = tested on: Mus musculus; test: Analgesic activity in Swiss Albino mouse assessed as inhibition of acetic acid-induced writhing responses at 100 mg/kg, po after 1 hr; assay type: functional; outline: as §2
[9] = tested on: Rattus norvegicus; test: Antipyretic activity against LPS-induced pyresis in Wistar rat assessed as change in rectal temperature at 100 mg/kg, po after 1 hr; assay type: functional
Outline: (§3)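 Male Wistar rats (170 ± 20 g) dosed orally: test agents at 100 mg/kg, indomethacin and aspirin at 10 mg/kg and 100 mg/kg. Half an hour later, LPS in apyrogenic saline given at 100 µg/kg i.p. Rectal temperature taken by telethermometer probe immediately before LPS and hourly from 1 to 7 h after. Change in temperature reported; means ± SEM, n = 6.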

[10] = tested on: Rattus norvegicus; test: Antipyretic activity against LPS-induced pyresis in Wistar rat assessed as change in rectal temperature at 100 mg/kg, po after 2 hrs; assay type: functional; outline: as §3
[11] = tested on: Rattus norvegicus; test: Antipyretic activity against LPS-induced pyresis in Wistar rat assessed as change in rectal temperature at 100 mg/kg, po after 3 hrs; assay type: functional; outline: as §3
[12] = tested on: Rattus norvegicus; test: Antipyretic activity against LPS-induced pyresis in Wistar rat assessed as change in rectal temperature at 100 mg/kg, po after 4 hrs; assay type: functional; outline: as §3
[13] = tested on: Rattus norvegicus; test: Antipyretic activity against LPS-induced pyresis in Wistar rat assessed as change in rectal temperature at 100 mg/kg, po after 5 hrs; assay type: functional; outline: as §3
[14] = tested on: Rattus norvegicus; test: Antipyretic activity against LPS-induced pyresis in Wistar rat assessed as change in rectal temperature at 100 mg/kg, po after 6 hrs; assay type: functional; outline: as §3
[15] = tested on: Rattus norvegicus; test: Antipyretic activity against LPS-induced pyresis in Wistar rat assessed as change in rectal temperature at 100 mg/kg, po after 7 hrs; assay type: functional; outline: as §3
[16] = tested on: Rattus norvegicus; test: Antiarthritic activity against adjuvant-induced arthritis in Wistar rat assessed as inhibition of paw edema at 100 mg/kg, po on day 3; assay type: functional; details: 72 h
Outline: (§4)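 Male Wistar rats (160 ± 10 g) dosed orally once daily for 14 days, from the day before injecting 0.1 ml Freund's complete adjuvant into the subplantar surface of the right hind paw. Paw swelling, including the uninjected left paw, and body weight recorded. Means ± SEM, n = 6; p < 0.05 versus control.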

[17] = tested on: Rattus norvegicus; test: Antiarthritic activity against adjuvant-induced arthritis in Wistar rat assessed as inhibition of paw edema at 100 mg/kg, po on day 8; assay type: functional; details: 192 h; outline: as §4
[18] = tested on: Rattus norvegicus; test: Antiarthritic activity against adjuvant-induced arthritis in Wistar rat assessed as inhibition of paw edema at 100 mg/kg, po on day 13; assay type: functional; details: 312 h; outline: as §4
[19] = tested on: Rattus norvegicus; test: Antiarthritic activity against adjuvant-induced arthritis in Wistar rat assessed as weight change at 100 mg/kg, po; assay type: functional; outline: as §4
[20] = tested on: Rattus norvegicus; test: Toxicity in 24 hrs fasted Wistar rat assessed as ulcer index at 100 mg/kg, po after 6 hrs; assay type: organism-based; set-up: dose 100 mg/kg, route oral; details: in vivo
Outline: (§5)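 Male Wistar rats (175 ± 25 g) fasted 24 h and dosed orally. Acute arm: test agents at 100 mg/kg, indomethacin at 30 mg/kg; rats killed after 6 h, stomachs opened along the greater curvature and scored for ulcers. Chronic arm: 14-day dosing, stomachs examined post mortem at the end of the arthritis study. Ulcer index means ± SEM, n = 4.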

[21] = tested on: Rattus norvegicus; test: Toxicity in 24 hrs fasted Wistar rat assessed as ulcer index at 100 mg/kg, po after 14 days; assay type: organism-based; set-up: dose 100 mg/kg, route oral; details: in vivo, 336 h; outline: as §5
[22] = tested on: Mus musculus; test: Analgesic activity in Swiss Albino mouse assessed as inhibition of acetic acid-induced writhing responses at 10 mg/kg, po after 1 hr; assay type: functional; outline: as §2
[23] = tested on: Rattus norvegicus; test: Antipyretic activity against LPS-induced pyresis in Wistar rat assessed as change in rectal temperature at 10 mg/kg, po after 1 hr; assay type: functional; outline: as §3
[24] = tested on: Rattus norvegicus; test: Antipyretic activity against LPS-induced pyresis in Wistar rat assessed as change in rectal temperature at 10 mg/kg, po after 3 hrs; assay type: functional; outline: as §3
[25] = tested on: Rattus norvegicus; test: Antipyretic activity against LPS-induced pyresis in Wistar rat assessed as change in rectal temperature at 10 mg/kg, po after 4 hrs; assay type: functional; outline: as §3
[26] = tested on: Rattus norvegicus; test: Antipyretic activity against LPS-induced pyresis in Wistar rat assessed as change in rectal temperature at 10 mg/kg, po after 5 hrs; assay type: functional; outline: as §3
[27] = tested on: Rattus norvegicus; test: Antipyretic activity against LPS-induced pyresis in Wistar rat assessed as change in rectal temperature at 100 mg/kg, po after 2 hrs
[28] = tested on: Rattus norvegicus; test: Antipyretic activity against LPS-induced pyresis in Wistar rat assessed as change in rectal temperature at 100 mg/kg, po after 6 hrs
[29] = tested on: Rattus norvegicus; test: Antipyretic activity against LPS-induced pyresis in Wistar rat assessed as change in rectal temperature at 100 mg/kg, po after 7 hrs
[30] = tested on: Mus musculus; test: Analgesic activity in Swiss Albino mouse assessed as number of acetic acid-induced writhing at 100 mg/kg, po after 1 hr relative to control

Row | SMILES | inhibition in vivo at 100 mg/kg [1] | inhibition in vivo at 100 mg/kg [2] | inhibition in vivo at 100 mg/kg [3] | inhibition in vivo at 100 mg/kg [4] | inhibition in vivo at 100 mg/kg [5] | inhibition in vivo at 100 mg/kg [6] | Activity [7] | inhibition in vivo at 100 mg/kg [8] | further results
1 | COc1cc2c(cc1OC)C(CC(=O)Nc1ccccn1)CC2 (stereo not given) | 25% | 32% | 30.4% | 29.7% | 29.6% | 33.3% | 18 | 48% | 
2 | COc1cc2c(cc1OC)C(CC(=O)Nc1cccnc1)CC2 (stereo not given) | 25% | 30% | 33.3% | 34.4% | 35.2% | 36.7% | 10.17 | 70.7% | 
3 | COc1cc2c(cc1OC)C(CC(=O)Nc1ccccc1)CC2 (stereo not given) | 31.2% | 32% | 36.2% | 37.5% | 38.9% | 30% | 19.83 | 42.8% | 
4 | COc1ccc(NC(=O)CC2CCc3cc(OC)c(OC)cc32)cc1 (stereo not given) | 34.4% | 18% | 26.1% | 27.3% | 29.6% | 40% | 14.33 | 58.7% | Activity [9]: -0.12 °C; Activity [10]: -1.84 °C; Activity [11]: -0.66 °C; Activity [12]: -0.15 °C; Activity [13]: 0.14 °C; Activity [14]: 0.26 °C; Activity [15]: 0.43 °C
5 | COc1cc2c(cc1OC)C(CC(=O)Nc1ccc(NC(C)=O)cc1)CC2 (stereo not given) | 25% | 18% | 23.2% | 22.7% | 24.1% | 33.3% | 24 | 30.8% | 
6 | COc1cc2c(cc1OC)C(CC(=O)Nc1ccccc1C)CC2 (stereo not given) | 21.9% | 18% | 26.1% | 25% | 25.9% | 23.3% | 24.3 | 30% | 
7 | COc1cc2c(cc1OC)C(CC(=O)Nc1cccc(Cl)c1)CC2 (stereo not given) | 31.2% | 28% | 24.6% | 25.8% | 38.9% | 63.3% | 16.83 | 51.5% | Activity [9]: -0.35 °C; Activity [10]: -1.62 °C; Activity [11]: -0.24 °C; Activity [12]: 0.05 °C; Activity [13]: 0.23 °C; Activity [14]: 0.44 °C; Activity [15]: 0.42 °C; inhibition in vivo at 100 mg/kg [16]: 37.5%; inhibition in vivo at 100 mg/kg [17]: 25.8%; inhibition in vivo at 100 mg/kg [18]: 35.7%; Activity [19]: 7.21 g; UI [20]: 0; UI [21]: 0
8 | COc1cc2c(cc1OC)C(CC(=O)Nc1ccc(C)cc1)CC2 (stereo not given) | 34.4% | 26% | 34.8% | 32.8% | 37% | 30% | 20.33 | 41.4% | UI [20]: 0
9 | COc1cc2c(cc1OC)C(CC(=O)Nc1ccc([N+](=O)[O-])cc1)CC2 (stereo not given) | 37.5% | 36% | 37.7% | 37.5% | 37% | 43.3% | 15.33 | 55.8% | inhibition in vivo at 100 mg/kg [16]: 27.2%; inhibition in vivo at 100 mg/kg [17]: 17.7%; inhibition in vivo at 100 mg/kg [18]: 10.8%; Activity [19]: 4.01 g; UI [20]: 0
10 | COc1cc2c(cc1OC)C(CC(=O)Nc1ccc(Br)cc1)CC2 (stereo not given) | 50% | 40% | 43.5% | 40.6% | 46.3% | 66.7% | 21.67 | 37.5% | 
11 | COc1cc2c(cc1OC)C(CC(=O)Nc1ccncc1)CC2 (stereo not given) | 42.2% | 44% | 42% | 45.3% | 46.3% | 46.7% | 13.83 | 60.1% | Activity [9]: -0.11 °C; Activity [10]: -2.23 °C; Activity [11]: -0.87 °C; Activity [12]: 0.13 °C; Activity [13]: 0.35 °C; Activity [14]: 0.74 °C; Activity [15]: 0.42 °C; inhibition in vivo at 100 mg/kg [16]: 17%; inhibition in vivo at 100 mg/kg [17]: 11.1%; inhibition in vivo at 100 mg/kg [18]: 19.7%; Activity [19]: 4.25 g
12 | COc1cc2c(cc1OC)C(CC(=O)O)CC2 (stereo not given) | 18.8% | 24% | 27.5% | 23.9% | 20.4% | 26.7% | 19.41 | 44% | 
13 | COc1ccccc1NC(=O)CC1CCc2cc(OC)c(OC)cc21 (stereo not given) | 28.1% | 16% | 21.7% | 23.4% | 24.1% | 30% | 26.17 | 24.5% | 
14 | COc1cc2c(cc1OC)C(CC(=O)Nc1cccc(C)c1)CC2 (stereo not given) | 37.5% | 29% | 37.7% | 40.6% | 38% | 41.7% | 15.83 | 54.3% | Activity [9]: -0.19 °C; Activity [10]: -1.34 °C; Activity [11]: -0.51 °C; Activity [12]: 0.22 °C; Activity [13]: 0.46 °C; Activity [14]: 0.71 °C; Activity [15]: 0.82 °C; inhibition in vivo at 100 mg/kg [16]: 16.5%; inhibition in vivo at 100 mg/kg [17]: 19.2%; inhibition in vivo at 100 mg/kg [18]: 20.7%; Activity [19]: 4.56 g; UI [21]: 0
15 | CC(=O)Oc1ccccc1C(=O)O [ASPIRIN] |  |  |  |  |  |  |  |  | inhibition in vivo at 10 mg/kg [22]: 61.5%; Activity [23]: -0.43 °C; Activity [24]: -0.51 °C; Activity [25]: 0.11 °C; Activity [26]: 0.2 °C; Activity [27]: -1.45 °C; Activity [28]: 0.25 °C; Activity [29]: 0.31 °C; Activity [30]: 13.33
